{"source": "paper PMC9536290", "about": "(Clinical Infectious Diseases: An Official Publication of …, 2022)", "key": {"[1]": {"experiment": "Phase IIa monotherapy study: plasma pharmacokinetics", "format": "in vivo, HIV-1–positive, treatment-naive adults", "conditions": "for Accumulation ratio AUC0-τ, geometric mean (% CVb) / Accumulation ratio Cmax, geometric mean (% CVb) / Accumulation ratio Cτ, geometric mean (% CVb): steady state vs day 1; for Tmax / AUC(0-t): human", "in_short": "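Oral doses were given once daily with food: part 1 for 10 days, part 2 for 7 days. Plasma drug was measured by LC-MS/MS (range 3.00–1000 ng/mL). Noncompartmental parameters were AUC0-24, Cmax and tmax on day 1, and AUC0-τ, Cmax and Cτ at steady state (day 8, 9 or 10 in part 1; day 7 in part 2). Accumulation ratios were steady state vs day 1, and dose proportionality used a power model. Participants vomiting within 1× tmax were excluded.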"}, "HIV-1": {"test_system": "HIV-1", "experiment": "Phase IIa monotherapy study: antiviral effect", "format": "in vivo, HIV-1–positive, treatment-naive adults", "conditions": "for Plasma HIV-1 RNA change from baseline to nadir, mean (SD): n = 6; for Modeled plasma HIV-1 RNA maximum change (nadir), least squares mean (90% CI): mixed-effects model", "in_short": "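Randomized, double-blind, placebo-controlled oral monotherapy, once daily after a moderate-fat meal (≥400 calories, ≥120 from fat) taken 30 minutes before dosing. Part 1: 10 or 200 mg for 10 days. Part 2: 40–140 mg for 7 days, then combination ART from day 8. Plasma HIV-1 RNA endpoints were maximum change and change to day 11 (part 1) or day 8 (part 2). Maximum change was fitted by a mixed-effects linear model; dose–response by an Emax model pooling both parts (ED50).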"}, "[2]": {"conditions": "10 mg once daily, part 1 (10 days)"}, "[3]": {"conditions": "40 mg once daily, part 2 (7 days)"}, "[4]": {"conditions": "80 mg once daily, part 2 (7 days)"}, "[5]": {"conditions": "140 mg once daily, part 2 (7 days)"}, "[6]": {"conditions": "200 mg once daily, part 1 (10 days)"}}, "note": "“And” between values parts separate entries of the source, which are not always exact repeats. Equal values may be shown once.", "data": [{"smiles": "C=C(C)[C@@H]1CC[C@]2(NCCN3CCS(=O)(=O)CC3)CC[C@]3(C)[C@H](CC[C@@H]4[C@@]5(C)CC=C(C6=CC[C@@](CF)(C(=O)O)CC6)C(C)(C)[C@@H]5CC[C@]43C)[C@@H]12", "note": "[GSK’254]", "values": [{"measurement": "Accumulation ratio AUC0-τ, geometric mean (% CVb)", "setting": "[1]; 10 mg once daily", "value": "1.54 (24.5)"}, {"measurement": "Accumulation ratio Cmax, geometric mean (% CVb)", "setting": "[1]; 10 mg once daily", "value": "0.93 (171.7)"}, {"measurement": "Accumulation ratio Cτ, geometric mean (% CVb)", "setting": "[1]; 10 mg once daily", "value": "1.48 (22.2)"}, {"measurement": "Accumulation ratio AUC0-τ, geometric mean (% CVb)", "setting": "[1]; 40 mg once daily", "value": "2.29 (11.2)"}, {"measurement": "Accumulation ratio Cmax, geometric mean (% CVb)", "setting": "[1]; 40 mg once daily", "value": "2.03 (24.4)"}, {"measurement": "Accumulation ratio Cτ, geometric mean (% CVb)", "setting": "[1]; 40 mg once daily", "value": "2.30 (6.4)"}, {"measurement": "Accumulation ratio AUC0-τ, geometric mean (% CVb)", "setting": "[1]; 80 mg once daily", "value": "1.93 (18.6)"}, {"measurement": "Accumulation ratio Cmax, geometric mean (% CVb)", "setting": "[1]; 80 mg once daily", "value": "1.73 (17.6)"}, {"measurement": "Accumulation ratio Cτ, geometric mean (% CVb)", "setting": "[1]; 80 mg once daily", "value": "1.94 (20.8)"}, {"measurement": "Accumulation ratio Cmax, geometric mean (% CVb)", "setting": "[1]; 140 mg once daily", "value": "2.02 (37.5)"}, {"measurement": "Accumulation ratio Cτ, geometric mean (% CVb)", "setting": "[1]; 140 mg once daily", "value": "1.90 (16.0)"}, {"measurement": "Accumulation ratio AUC0-τ, geometric mean (% CVb)", "setting": "[1]; 200 mg once daily", "value": "2.25 (72.1)"}, {"measurement": "Accumulation ratio Cmax, geometric mean (% CVb)", "setting": "[1]; 200 mg once daily", "value": "1.98 (69.4)"}, {"measurement": "Accumulation ratio Cτ, geometric mean (% CVb)", "setting": "[1]; 200 mg once daily", "value": "1.98 (61.2)"}, {"measurement": "Dose proportionality of plasma PK", "setting": "[1]; 10-200 mg", "value": "generally dose proportional to 140 mg but non-proportional between 140 and 200 mg"}, {"measurement": "Tmax", "setting": "[1]; plasma, oral, Median tmax across all doses, steady state, 10-200 mg", "value": "4.02 to 5.48", "unit": "h"}, {"measurement": "AUC(0-t)", "setting": "[1]; plasma, po, 10 mg", "value": 700, "unit": "ng·h/mL"}, {"measurement": "AUC(0-t)", "setting": "[1]; plasma, po, 40 mg", "value": 3250, "unit": "ng·h/mL"}, {"measurement": "AUC(0-t)", "setting": "[1]; plasma, po, 80 mg", "value": 6120, "unit": "ng·h/mL"}, {"measurement": "AUC(0-t)", "setting": "[1]; plasma, po, 140 mg", "value": 14000, "unit": "ng·h/mL"}, {"measurement": "Tmax", "setting": "[1]; plasma, po, 140 mg, tmax, median (range), repeat dose 140 mg once daily, day 7 (part 2), plasma, n = 6", "value": 4.08, "unit": "h"}, {"measurement": "AUC(0-t)", "setting": "[1]; plasma, po, 200 mg", "value": 12400, "unit": "ng·h/mL"}, {"measurement": "Tmax", "setting": "[1]; plasma, po, 200 mg, tmax, median (range), repeat dose 200 mg once daily, Day 8, 9, or 10 (part 1), plasma, n = 6", "value": 5.48, "unit": "h"}, {"measurement": "Dose proportionality power model estimated slope (90% CI) for Cτ", "setting": "[1]; repeat administration, steady state", "value": "1.14 (90% CI: 1.02–1.26)"}, {"measurement": "CL/F (apparent oral clearance), geometric mean (% CVb)", "setting": "[1]; repeat dose 40 mg once daily, day 7 (part 2), n = 6", "value": "5360 (26.8) mL/h"}, {"measurement": "CL/F (apparent oral clearance), geometric mean (% CVb)", "setting": "[1]; repeat dose 80 mg once daily, day 7 (part 2), n = 6", "value": "6765 (26.7) mL/h"}, {"measurement": "CL/F (apparent oral clearance), geometric mean (% CVb)", "setting": "[1]; repeat dose 140 mg once daily, day 7 (part 2), n = 6", "value": "4779 (27.9) mL/h"}, {"measurement": "CL/F (apparent oral clearance), geometric mean (% CVb)", "setting": "[1]; repeat dose 200 mg once daily, Day 8, 9, or 10 (part 1), n = 6", "value": "7159 (18.4) mL/h"}, {"measurement": "AUC0-τ, geometric mean (% CVb)", "setting": "[1]; repeat dose 200 mg once daily, Day 8, 9, or 10 (part 1), plasma, n = 6", "value": "27.90 (18.4) µg∗h/mL"}, {"measurement": "Mean trough concentration relative to target trough concentration", "setting": "[1]; ≥40-mg groups (all dose groups except 10 mg)", "value": "> 110", "unit": "ng/mL"}, {"measurement": "Maximum change in HIV-1 RNA", "setting": "HIV-1; 10 mg once daily, 10 days", "value": "−0.4", "unit": "log10"}, {"measurement": "Plasma HIV-1 RNA change from baseline to nadir, mean (SD)", "setting": "HIV-1; [2]", "value": "−0.36 (0.25) log10 copies/mL"}, {"measurement": "Modeled plasma HIV-1 RNA maximum change (nadir), least squares mean (90% CI)", "setting": "HIV-1; [2]", "value": "−0.34 (−.67 to −.00) log10 copies/mL"}, {"measurement": "Plasma HIV-1 RNA change from baseline to primary endpoint, mean (SD)", "setting": "HIV-1; 10 mg once daily, part 1, Day 11, n = 6", "value": "−0.22 (0.31) log10 copies/mL"}, {"measurement": "Maximum change in HIV-1 RNA", "setting": "HIV-1; 40 mg once daily, 7 days", "value": "−1.2", "unit": "log10"}, {"measurement": "Plasma HIV-1 RNA change from baseline to nadir, mean (SD)", "setting": "HIV-1; [3]", "value": "−1.18 (0.44) log10 copies/mL"}, {"measurement": "Modeled plasma HIV-1 RNA maximum change (nadir), least squares mean (90% CI)", "setting": "HIV-1; [3]", "value": "−1.05 (−1.29 to −.82) log10 copies/mL"}, {"measurement": "Plasma HIV-1 RNA change from baseline to primary endpoint, mean (SD)", "setting": "HIV-1; 40 mg once daily, part 2, Day 8, n = 6", "value": "−1.18 (0.44) log10 copies/mL"}, {"measurement": "Maximum change in HIV-1 RNA", "setting": "HIV-1; 80 mg once daily, 7 days", "value": "−1.0", "unit": "log10"}, {"measurement": "Plasma HIV-1 RNA change from baseline to nadir, mean (SD)", "setting": "HIV-1; [4]", "value": "−1.02 (0.33) log10 copies/mL"}, {"measurement": "Modeled plasma HIV-1 RNA maximum change (nadir), least squares mean (90% CI)", "setting": "HIV-1; [4]", "value": "−0.94 (−1.16 to −.72) log10 copies/mL"}, {"measurement": "Plasma HIV-1 RNA change from baseline to primary endpoint, mean (SD)", "setting": "HIV-1; 80 mg once daily, part 2, Day 8, n = 6", "value": "−1.02 (0.33) log10 copies/mL"}, {"measurement": "Maximum change in HIV-1 RNA", "setting": "HIV-1; 140 mg once daily, 7 days", "value": "−1.5", "unit": "log10"}, {"measurement": "Plasma HIV-1 RNA change from baseline to nadir, mean (SD)", "setting": "HIV-1; [5]", "value": "−1.49 (0.27) log10 copies/mL"}, {"measurement": "Modeled plasma HIV-1 RNA maximum change (nadir), least squares mean (90% CI)", "setting": "HIV-1; [5]", "value": "−1.49 (−1.70 to − 1.28) log10 copies/mL"}, {"measurement": "Plasma HIV-1 RNA change from baseline to primary endpoint, mean (SD)", "setting": "HIV-1; 140 mg once daily, part 2, Day 8, n = 6", "value": "−1.45 (0.24) log10 copies/mL"}, {"measurement": "Maximum change in HIV-1 RNA", "setting": "HIV-1; 200 mg once daily, 10 days", "value": "−2.0", "unit": "log10"}, {"measurement": "Plasma HIV-1 RNA change from baseline to nadir, mean (SD)", "setting": "HIV-1; [6]", "value": "−2.01 (0.33) log10 copies/mL"}, {"measurement": "Modeled plasma HIV-1 RNA maximum change (nadir), least squares mean (90% CI)", "setting": "HIV-1; [6]", "value": "−1.93 (−2.24 to −1.62) log10 copies/mL"}, {"measurement": "Plasma HIV-1 RNA change from baseline to primary endpoint, mean (SD)", "setting": "HIV-1; 200 mg once daily, part 1, Day 11, n = 6", "value": "−1.96 (0.34) log10 copies/mL"}, {"measurement": "Maximum mean decline from baseline in HIV-1 RNA", "setting": "HIV-1; 10-mg dose", "value": 0.36, "unit": "log10"}, {"measurement": "Participants with >1.5-log10 decline in HIV-1 RNA from baseline at Day 8", "setting": "HIV-1; 40-mg group (n = 6)", "value": 1, "unit": "participants"}, {"measurement": "Maximum mean decline in HIV-1 RNA", "setting": "HIV-1; 140-mg group", "value": 1.5, "unit": "log10"}, {"measurement": "Participants with >1.5-log10 decline in HIV-1 RNA from baseline at Day 8", "setting": "HIV-1; 140-mg group (n = 6)", "value": 3, "unit": "participants"}, {"measurement": "Maximum mean decline in HIV-1 RNA", "setting": "HIV-1; 200-mg group", "value": 2.0, "unit": "log10"}, {"measurement": "Decline from baseline in HIV-1 RNA at day 11 in all participants", "setting": "HIV-1; 200-mg group, day 11", "value": "> 1.5", "unit": "log10"}, {"measurement": "Half maximal effective dose (ED50)", "setting": "HIV-1; Emax nonlinear model, maximum change in HIV-1 RNA to day 8 vs dose, once daily", "value": "42.67 mg and 42.7 mg and ~ 43 mg"}, {"measurement": "Decline in HIV-1 RNA", "setting": "HIV-1; doses ≥40 mg, regardless of dosing duration", "value": "≥ 1", "unit": "log10"}, {"measurement": "Potency as an antiviral (maximum change in HIV-1 RNA)", "setting": "HIV-1; monotherapy", "value": 2, "unit": "log10"}, {"measurement": "Median time to nadir in HIV-1 RNA", "setting": "HIV-1; part 1 (10 days dosing)", "value": 11.5, "unit": "days"}, {"measurement": "Median time to nadir in HIV-1 RNA", "setting": "HIV-1; part 2 (7 days dosing)", "value": 8.0, "unit": "days"}]}]}
